Source: ChEMBL document CHEMBL2057168, “(1aR,5aR)1a,3,5,5a-Tetrahydro-1H-2,3-diaza-cyclopropa[a]pentalene-4-carboxylic acid (MK-1903): a potent GPR109a agonist that lowers free fatty acids in humans” (J Med Chem, 2012)
Active and inactive are the calls of the source. No cut-off for these calls is given here.

Experiments:
[1] = Cmin in human at 175 mg, po QID administered on day 1 followed by 2-days wash out period after which dosing continued up to day 11 measured on day 4 at 6 hrs; assay type: ADME, organism-based; settings: in vivo, read-out: Cmin
Method in brief: (§1)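 Healthy male volunteers took part in a double-blind, randomized, placebo-controlled dose-escalation study, with cohorts of 8 (6 on drug, 2 on placebo). Each subject got an oral dose on day 1, then a 2-day washout, then dosing on days 4–11. The 200 mg qd group was titrated over days 1–4. Venous plasma was sampled predose and 0.5–12 h postdose on days 1, 4 and 11, and predose on days 5–10 for troughs.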

Canis familiaris = assay: Dose normalized Cmax in po dosed dog; assay type: ADME, organism-based, Canis lupus familiaris; settings: in vivo
Homo sapiens [2] = assay: Antidyslipidemic activity in dyslipidemia patient assessed as change in triglyceride level at 150 mg administered TID during four week study relative to control; assay type: functional
[3] = Cmax in human at 150 mg, po TID administered on day 1 followed by 2-days wash out period after which dosing continued up to day 11 measured on day 11; assay type: ADME, organism-based; set-up: dose 150 mg, route oral; settings: in vivo; method in brief: as §1
[4] = Oral bioavailability in Sprague-Dawley rat at 10 mg/kg; assay type: ADME, organism-based; settings: in vivo
Method in brief: (§2)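 Male Sprague-Dawley rats were dosed at 10 mg/kg po or 2 mg/kg iv in 80% PEG400/20% phosphate-buffered saline, fasted overnight before the oral dose. Jugular blood was sampled serially from 0.25 to 21 h over 24 h, and heparinized plasma was prepared. Drug was assayed by HPLC/MS/MS (quantitation range 1–2000 ng/mL).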

[5] = AUC (0 to 6 hrs) in human at 175 mg, po QID administered on day 1 followed by 2-days wash out period after which dosing continued up to day 11 measured on day 4; assay type: ADME, organism-based; set-up: time < 6 hr, dose 175 mg, route oral; settings: plasma
Method in brief: (§3)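 Double-blind, placebo-controlled, randomized dose-escalation study in healthy male volunteers, six cohorts of eight (six active, two placebo). Oral dose on day 1, two-day washout, then dosing days 4–11; the 200 mg qd cohort was titrated over days 1–4. Venous blood taken predose and at 0.5–12 h on days 1, 4 and 11; plasma drug measured. τ 12 h (bid), 24 h (qd), 8 h (tid), 6 h (qid).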

[6] = Cmin in human at 175 mg, po QID administered on day 1 followed by 2-days wash out period after which dosing continued up to day 11 measured on day 1 at 6 hrs; assay type: ADME, organism-based; settings: in vivo, read-out: Cmin; method in brief: as §1
[7] = Cmax in human at 50 mg, po BID administered on day 1 followed by 2-day wash out period after which dosing continued up to day 11 measured on day 11; assay type: ADME, organism-based; set-up: dose 50 mg, route oral; settings: in vivo; method in brief: as §1
Homo sapiens [8] = assay: Antidyslipidemic activity in human assessed as decrease in free fatty acid level 175 mg, po QID administered on day 1 followed by 2-days wash out period after which dosing continued up to day 11 measured on day 4 and 11; assay type: functional, organism-based
Method in brief: (§4)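 Healthy male volunteers in a randomized, double-blind, placebo-controlled multiple-dose study, six active and two placebo subjects per cohort. Oral dosing on day 1, two-day washout, then days 4–11, with titration over days 1–4 for the qd arm.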

Homo sapiens [9] = assay: Antidyslipidemic activity in human assessed as decrease in free fatty acid level 150 mg, po TID administered on day 1 followed by 2-days wash out period after which dosing continued up to day 11 measured on day 4 and 11; assay type: functional, organism-based; method in brief: as §4
[10] = Cmax in human at 150 mg, po TID administered on day 1 followed by 2-days wash out period after which dosing continued up to day 11 measured on day 4; assay type: ADME, organism-based; set-up: dose 150 mg, route oral; settings: in vivo; method in brief: as §1
[11] = biological target: Hydroxycarboxylic acid receptor 3 (Homo sapiens) (UniProt P49019); assay: Agonist activity at human GPR109b assessed as decrease in forskolin-stimulated cAMP production by HTRF assay; assay type: functional
[12] = AUC (0 to 12 hrs) in human at 50 mg, po BID administered on day 1 followed by 2-day wash out period after which dosing continued up to day 11 measured on day 4; assay type: ADME, organism-based; set-up: time < 12 hr, dose 50 mg, route oral; settings: plasma; method in brief: as §3
Homo sapiens [13] = assay: Activation of GPR109a receptor in human assessed as PGD2 metabolite level in urine at 10 to >10 mg, po; assay type: functional, organism-based
[14] = Cmax in human at titreated po dose administered from day 1 to 4 followed by 200 mg, po QD administered up to day 11 measured on day 4; assay type: ADME, organism-based; set-up: dose 200 mg, route oral; settings: in vivo; method in brief: as §1
[15] = Tmax in human at titreated po dose administered from day 1 to 4 followed by 200 mg, po QD administered up to day 11 measured on day 11; assay type: ADME, organism-based; settings: in vivo
Method in brief: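 Double-blind, placebo-controlled, randomized multiple oral dose study in healthy male volunteers (cohorts of eight; six active, two placebo). Dose given on day 1, then a two-day washout, then dosing days 4–11; for the QD arm, subjects were titrated over days 1–4. Venous plasma sampled predose and 0.5, 1, 1.5, 2, 4, 6, 8, 10, 12 h postdose on days 1, 4 and 11. Tmax reported as median (min–max).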

[16] = AUC (0 to 6 hrs) in human at 175 mg, po QID administered on day 1 followed by 2-days wash out period after which dosing continued up to day 11 measured on day 11; assay type: ADME, organism-based; set-up: time < 6 hr, dose 175 mg, route oral; settings: plasma; method in brief: as §3
[17] = Plasma clearance in Sprague-Dawley rat at 2 mg/kg, iv; assay type: ADME, organism-based; set-up: dose 2 mg/kg, route intravenous; method in brief: as §2
[18] = Cmax in human at 100 mg, po BID administered on day 1 followed by 2-day wash out period after which dosing continued up to day 11 measured on day 4; assay type: ADME, organism-based; set-up: dose 100 mg, route oral; settings: in vivo; method in brief: as §3
[19] = AUC (0 to 24 hrs) in human at titreated po dose administered from day 1 to 4 followed by 200 mg, po QD administered up to day 11 measured on day 11; assay type: ADME, organism-based; set-up: time < 24 hr, dose 200 mg, route oral; settings: plasma; method in brief: as §3
[20] = AUC (0 to 12 hrs) in human at 50 mg, po BID administered on day 1 followed by 2-day wash out period after which dosing continued up to day 11 measured on day 1; assay type: ADME, organism-based; set-up: dose 50 mg, time < 12 hr, route oral; settings: plasma; method in brief: as §3
[21] = Cmax in human at 150 mg, po BID administered on day 1 followed by 2-day wash out period after which dosing continued up to day 11 measured on day 4; assay type: ADME, organism-based; set-up: dose 150 mg, route oral; settings: in vivo; method in brief: as §1
[22] = AUC (0 to 12 hrs) in human at 50 mg, po BID administered on day 1 followed by 2-day wash out period after which dosing continued up to day 11 measured on day 11; assay type: ADME, organism-based; set-up: dose 50 mg, time < 12 hr, route oral; settings: plasma; method in brief: as §3
Mus musculus = assay: Toxicity in C57/Bl6 mouse assessed as increase in cutaneous blood flow in ear at 100 mg/kg, ip after 5 mins relative to vehicle treated control by laser doppler flowmetry; assay type: organism-based; set-up: dose 100 mg/kg, route intraperitoneal; settings: in vivo
Method in brief: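 Male C57/Bl6 mice (8–10 weeks, ~25 g) anesthetized with Nembutal ip (80 mg/10 mL/kg). Ear perfusion recorded by laser Doppler imaging: 3 min baseline, then vehicle (PBS, 40% HPBCD or 0.5% methylcellulose) or compound given ip at 5 mL/kg through a preinserted syringe, with readings for ~15 min. Expressed as % change of perfusion over baseline.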

[23] = Cmax in human at titreated po dose administered from day 1 to 4 followed by 200 mg, po QD administered up to day 11 measured on day 11; assay type: ADME, organism-based; set-up: dose 200 mg, route oral; settings: in vivo; method in brief: as §1
[24] = AUC (0 to 24 hrs) in human at titreated po dose administered from day 1 to 4 followed by 200 mg, po QD administered up to day 11 measured on day 4; assay type: ADME, organism-based; set-up: dose 200 mg, time < 24 hr, route oral; settings: plasma; method in brief: as §3
[25] = AUC (0 to 12 hrs) in human at 150 mg, po BID administered on day 1 followed by 2-day wash out period after which dosing continued up to day 11 measured on day 4; assay type: ADME, organism-based; set-up: dose 150 mg, time < 12 hr, route oral; settings: plasma; method in brief: as §3

Hydroxycarboxylic acid receptor 3 (Homo sapiens), sequence (P49019 whole entry): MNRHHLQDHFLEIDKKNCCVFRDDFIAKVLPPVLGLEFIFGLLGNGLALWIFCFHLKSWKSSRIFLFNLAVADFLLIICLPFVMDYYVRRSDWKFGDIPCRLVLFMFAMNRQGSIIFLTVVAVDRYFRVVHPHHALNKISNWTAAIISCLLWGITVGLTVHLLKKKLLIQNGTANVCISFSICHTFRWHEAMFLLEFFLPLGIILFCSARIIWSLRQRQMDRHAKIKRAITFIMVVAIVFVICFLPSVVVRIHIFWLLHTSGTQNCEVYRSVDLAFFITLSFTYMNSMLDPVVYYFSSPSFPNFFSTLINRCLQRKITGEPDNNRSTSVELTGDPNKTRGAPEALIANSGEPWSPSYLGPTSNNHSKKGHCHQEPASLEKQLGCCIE

O=C(O)c1n[nH]c2c1C[C@H]1C[C@@H]21
concentration at 6 h [1]: 2.92 nM | Cmax/dose (Canis familiaris): 17.5 µM·kg/mg | Activity (Homo sapiens [2]): -10.3% | Cmax [3]: 44.9 nM | bioavailability [4]: 83% | AUC at 6 h [5]: 0.113 µM·h | concentration at 6 h [6]: 4.01 nM | Cmax [7]: 16.2 nM | Activity (Homo sapiens [8]): Active | Activity (Homo sapiens [9]): Active | Cmax [10]: 52.6 nM | Activity [11]: inactive | AUC at 12 h [12]: 0.0261 µM·h | Activity (Homo sapiens [13]): Active | Cmax [14]: 56.3 nM | Tmax [15]: 1.25 h | AUC at 6 h [16]: 0.123 µM·h | clearance [17]: 17 mL/min/kg | Cmax [18]: 33.1 nM | AUC at 24 h [19]: 0.119 µM·h | AUC at 12 h [20]: 0.0294 µM·h | Cmax [21]: 31.7 nM | AUC at 12 h [22]: 0.0254 µM·h | Activity (Mus musculus): 30% | Cmax [23]: 49.8 nM | AUC at 24 h [24]: 0.114 µM·h | AUC at 12 h [25]: 0.0803 µM·h
